# Screens (PubChem BioAssay)
# Rows were chosen to be rich in hits. Some 1.4% of all compounds tested hit in one or more screens of this group.
# CAL PDZ FP-1 – inhibitors of human CAL PDZ peptide binding. Q9HD26. purified CAL PDZ, TMR-peptide fluorescence polarization, 1 h. inhibition, % at 24.9 µM. 300,000 compounds, 0.92% hits. AID 602252;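 active = mean inhibition of at least 30% with at least half of replicates also reaching 30%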;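 note: 0% = DMSO neutral control and 100% = excess unlabeled competitor peptide PRC23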
# CDK5 inh – inhibitors of human CDK5/p35 kinase. 330,000 compounds, 0.01% hits. AID 488839. inhibition, % at 10 µM. Q00535+Q15078. Recombinant CDK5/p35, ADP-Glo luminescence, 60 min;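 active = highest replicate inhibition of at least 50% and at least 75% of replicates reaching 50%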;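 note: plate controls were DMSO neutral control for no effect and GW8510 at 10 µM for full effect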
# Target sequence (Q00535 whole entry, looked up): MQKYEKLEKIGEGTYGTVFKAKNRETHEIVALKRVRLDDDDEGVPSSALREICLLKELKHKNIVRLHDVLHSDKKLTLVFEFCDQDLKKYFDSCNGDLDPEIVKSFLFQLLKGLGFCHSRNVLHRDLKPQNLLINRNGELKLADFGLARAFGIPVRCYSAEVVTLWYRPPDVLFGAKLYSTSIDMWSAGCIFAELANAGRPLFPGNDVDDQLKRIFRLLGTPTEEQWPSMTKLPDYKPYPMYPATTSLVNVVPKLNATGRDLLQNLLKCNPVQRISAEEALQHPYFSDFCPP
# Target sequence (Q15078 whole entry, looked up): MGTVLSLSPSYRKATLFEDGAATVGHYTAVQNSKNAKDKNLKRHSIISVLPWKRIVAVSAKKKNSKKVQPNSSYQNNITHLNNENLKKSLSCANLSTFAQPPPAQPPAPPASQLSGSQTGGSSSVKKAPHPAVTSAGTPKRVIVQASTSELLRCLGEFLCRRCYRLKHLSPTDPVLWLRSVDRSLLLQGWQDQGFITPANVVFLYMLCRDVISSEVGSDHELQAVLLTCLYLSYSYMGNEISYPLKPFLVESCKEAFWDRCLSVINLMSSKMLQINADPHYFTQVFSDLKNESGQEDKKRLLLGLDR
# CAL PDZ FP-2 – human CAL PDZ-peptide interaction inhibition | Q9HD26 | purified CAL PDZ, TMR-peptide fluorescence polarization, 1 h | inhibition, % at 20 µM | 330,000 compounds, 0.02% hits | AID 504414;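 active = highest replicate inhibition of at least 40%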;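 note: plate controls were DMSO neutral control wells for no effect and unlabeled competitor peptide control wells for full effect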
#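 Assay system – tagged CAL PDZ protein CerCALP, purified · Timing – 1 h at RT · Compound – single point, 20 µM · Measured by – fluorescence polarization from S- and P-plane intensities, G-factor corrected · Evaluation – inhibition from polarization loss · Probe or stimulus – TMR reporter peptide T*-PRC34 · Buffer or medium – pH 7.4 phosphate-saline buffer, reducing agent, detergent, IgG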
# Tb MetRS inh – blocks T. brucei methionyl-tRNA synthetase activity | 360,000 compounds, 0.4% hits | AID 624268 | inhibition, % at 11.9 µM | purified T. brucei MetRS, ATP depletion, Kinase-Glo luminescence;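 active = inhibition above a per-plate cutoff of the control wells' mean inhibition plus 3 SD, cut at about 5.5% in these data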;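 note: 0% = DMSO wells median and 100% = median of wells with control inhibitor compound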
#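 Material: parasite MetRS enzyme / Replication: singlicate, one well per compound / Signal: luminescence of leftover ATP / Schedule: 2 h aminoacylation at 25 °C after 15 min preincubation / Medium: HEPES-MgCl2-KCl buffer plus DTT, spermine, BSA, pyrophosphatase / Doses: 11.9 µM single point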
# DYRK1A inh – inhibitors of rat Dyrk1A kinase; inhibition, % at 12.5 µM; AID 504441; 310,000 compounds, 0.43% hits; ADP-Glo luminescence, NFATc1 peptide; Q63470; in the data active = inhibition above about 50%;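 note: plate controls were vehicle with enzyme for no effect and no enzyme for full effect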
# PvdQ acylase – P. aeruginosa PvdQ acylase inhibition | purified PvdQ acylase, fluorescence plate reader | inhibition, % at 10 µM | 340,000 compounds, 0.063% hits; in the data active = inhibition above about 30%, passing the limit was not always enough;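 note: 0% = vehicle neutral wells and 100% = reference inhibitor wells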
# ADP-Glo artifact – ADP-Glo luciferase interference, Dyrk1A counter-screen; shares compounds with DYRK1A inh; ADP-Glo luciferase artifact assay, no Dyrk1A, luminescence; AC50, µM (top dose mostly 12 µM), for inactives: top-dose activity change, negative = inhibition; 1,300 tested, under 10 active; AID 588348;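 active = fitted half-maximal dose AC50 no more than ten times the top valid tested dose, with luminescence dropping as dose rises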
# An asterisk follows results filed as active; · = no result shown; ! = not active in a repeat.
SMILES,CAL PDZ FP-1,CDK5 inh,CAL PDZ FP-2,Tb MetRS inh,DYRK1A inh,PvdQ acylase,ADP-Glo artifact
CCOc1ccc(-n2c(C)c(C(C)=O)c3cc(OCC(N)=O)ccc32)cc1,2,-2,-3,-1,-3,-2,·
NC(N)=NC(=O)c1nc(Cl)c(N)nc1N,-7,4,0,0,64*!,-5,9%
CCO[C@@H]1OC(C(=O)NCc2ccccc2)=C[C@H](c2csc3ccccc23)[C@H]1CCCO,-5,0,-3,0,0,-10,·
CCOC(=O)C1(C)CCN1C(=O)c1ccc(F)c(Cl)c1 (stereo unspecified),·,·,·,-1,·,·,·
CC(=O)c1ccc(NC(=O)CNc2cc(S(=O)(=O)N3CCOCC3)ccc2N2CCCC2)cc1,-3,2,-3,0,-2,-4,·
O=C(c1ccccc1)c1ccc2cc(O)ccc2c1,-4,2,-2,0,64*,-9,-1%
CCOC(=O)/C=C1\SCC(=O)N1Cc1nnc(-c2ccccc2Br)o1,60*,-3,-2,-1,8,-9,·
CCCN1CCC(C(=O)NC(c2ccc(Cl)cc2)c2ccsc2)CC1 (stereo unspecified),·,·,·,0,·,·,·
COCOCCn1cc(CN2CCS(=O)(=O)N(Cc3ccc(-c4ccc(Cl)c(Cl)c4)cc3)C(C)C2=O)nn1 (stereo unspecified),·,·,·,-1,·,·,·
COC(=O)C1=CN(c2ccc(N3CCOCC3)cc2)C(N)=C(C#N)C1c1cccc(F)c1 (stereo unspecified),·,·,·,-1,·,·,·
CCCN(CC(=O)Nc1cc(C)on1)CC(=O)Nc1ccc(F)c(F)c1F,49*,1,0,1,1,-11,·
Cc1ccc(S(=O)(=O)N2[C@@H](CO)CO[C@H]2CC(=O)c2ccc(F)cc2)cc1,·,·,·,-1,·,·,·
COc1cccc(C(=O)Nc2ccc(F)c(F)c2F)c1,0,-1,-3,-1,51*,5,8%
O=C(Nc1ccc2ccccc2n1)c1ccccc1,-2,1,-1,0,51*,-10,8%
Cc1ccc(S(=O)(=O)N2CCC(C(=O)OCC(=O)NCc3cccc(Cl)c3)CC2)cc1C,-1,-1,-2,0,-1,-7,·
O=C(CSc1nc2ccccc2[nH]1)Nc1ccc(F)cc1,·,0,-1,17*,8,-16,·
CCCCOc1ccc(S(=O)(=O)NC(=O)C2(C)CCN2C(=O)Cc2cccs2)cc1 (stereo unspecified),·,·,·,0,·,·,·
O=C(C[C@@H]1C=C[C@H](NC(=O)Cc2ccccn2)[C@@H](CO)O1)NCCc1ccccc1,·,·,·,0,·,·,·
Cc1ccc2c(c1)C(=C(C#N)C#N)CCN2,39*,4,-1,0,61*,-9,9%
c1cncc(-c2nc(NCc3ccco3)c3ccccc3n2)c1,-1,1,-6,0,53*,-13,10%
O=C(Nc1ccc(Cl)cc1)Nc1ccc2c(c1)N1CCN=C1S2,-2,1,-1,0,68*,-11,10%
CN1CCc2c(sc3nc(NN)n(-c4ccc(Cl)cc4)c(=O)c23)C1,-1,3,0,-2,63*,18,6%
O=C(C1CC(=O)N(C2CCCC2)C1)N1CCN(c2ccc(F)cc2)CC1 (stereo unspecified),·,2,-2,0,61*,2,9%
C[C@@H]1O[C@@H](OC[C@H]2O[C@@H](Oc3c(-c4ccc(O)c(O)c4)oc4cc(O)cc(O)c4c3=O)[C@H](O)[C@@H](O)[C@@H]2O)[C@H](O)[C@H](O)[C@H]1O,-2,0,0,0,77*,-6,10%
Oc1ccc(-c2nc(-c3ccc(O)c(O)c3)cs2)cc1,-2,29,-2,0,72*,-10,7%
SMILES,CAL PDZ FP-1,CDK5 inh,CAL PDZ FP-2,Tb MetRS inh,DYRK1A inh,PvdQ acylase,ADP-Glo artifact
Cc1ccc(C)c(C(Nc2ccccc2)c2ccc3ccc(C)nc3c2O)c1 (stereo unspecified),·,·,·,-1,·,·,·
C[N+](C)(CCOc1ccccc1)Cc1ccccc1 (tested in a mixture with another compound),1,-2,-1,0,92*,-6,7%
O=C(COc1ccccc1)NCC(c1ccco1)N1CCN(c2ccc(F)cc2)CC1 (stereo unspecified),1,0,-2,-1,0,6,·
CC(=O)N(/N=C1\Sc2ccccc2C1=O)c1cccc(C)c1,7,3,-1,0,50*,-8,7%
c1ccc(-c2csc3nnc(SCc4ccc5c(c4)OCO5)n23)cc1,3,5,-1,-1,58*,17,7%
CCN1C(=O)[C@H]2[C@@H](c3ccc(C(F)(F)F)cc3)N[C@]3(CCCN(Cc4ccco4)C3=O)[C@H]2C1=O,·,·,·,0,·,·,·
CC(=O)Nc1nc(C)c(-c2csc(Nc3ccc(O)cc3)n2)s1,·,3,3,0,76*,6,8%
CC1OC(OCC2OC(Oc3c(-c4ccc(O)cc4)oc4cc(O)cc(O)c4c3=O)C(O)C(O)C2O)C(O)C(O)C1O (stereo unspecified),-3,1,-1,2,53*,-3,8%
CCOc1ccc(C2CC(c3cccc(OC)c3)Nc3nc(N)nn32)cc1 (stereo unspecified),·,-1,0,0,58*,-1,9%
O=S(=O)(Nc1c(S(=O)(=O)c2ccccc2)c2nc3ccccc3nc2n1C1CCCCC1)c1ccccc1,-4,1,-1,1,75*,17,10%
COc1ccc2cc3cc(C(=O)NCCN4CCN(Cc5ccccc5)CC4)oc3nc2c1,0,-1,-1,0,52*,-19,9%
COc1ccc2c(c1)C(=NN)c1cc(OC)ccc1-2,1,0,1,-1,79*,-6,6%
c1ccc(-c2nnc(CSc3ccc4c(c3)OCCO4)o2)cc1,·,1,1,-1,54*,-2,14%
COc1ccccc1N(CC(=O)N1CCN(c2ccc(F)cc2)CC1)S(=O)(=O)c1ccc(C)cc1,55*,1,-2,0,-3,-8,·
COc1ccc2cc3cc(C(=O)NCCCN4CCC(C)CC4)oc3nc2c1,2,1,-4,0,53*,-4,7%
Cc1cc2c(ccc3[nH]onc32)n1,-2,3,0,-1,51*,-7,8%
Cc1ccc(S(=O)(=O)N(C)c2ccc(C(=O)NCC(c3ccccc3)N3CCCC3)cc2)cc1 (stereo unspecified),·,·,·,0,·,·,·
COc1ccc(CN(Cc2ccc(C(=O)O)cc2)C(=S)Nc2ccccc2F)cc1OC,·,1,-3,0,-1,-3,·
COc1ccc(C(=O)c2oc3ccc(OC)cc3c2N)cc1,-4,0,-6,0,-4,-7,·
CC(=O)CC1c2ccccc2C=C(c2ccsc2)N1c1ccc(-c2cccs2)cc1 (stereo unspecified),·,·,·,0,·,·,·
Cc1cc(C(=O)COC(=O)CNC(=O)c2ccccc2)c(C)n1CC1CCCO1 (stereo unspecified),4,-1,0,-1,0,1,·
C[C@]12c3[nH]c4cc(-c5ccco5)ccc4c3CCN1C(=O)[C@@H](CC(=O)NCCc1ccccn1)C[C@@H]2C(=O)N1CCCCC1,-2,1,0,0,27,8,·
CCCCN1C[C@H](c2ccc(OC)cc2)[C@@H](CC(=O)Nc2ccc(OC)cc2)C1=O,·,·,·,-1,·,·,·
N#C/C(=C(/O)CCl)c1nnc2n1CCCCC2,5,1,8,-1,-1,29,·
